# High-throughput results (PubChem)
# A selection: hits, their analogues and other compounds. The true share with any hit is near 2.9%.
# TRPC6 act: mouse TRPC6 channel activators, primary screen, cell-based, HEK293, membrane potential dye; AID 2550, 2010; 0.13% of 310,000 active; B-score at 10 µM; HEK293-TRPC6 membrane potential dye fluorescence; stronger effect = higher value;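 active = B-score of the integrated fluorescence ratio above library mean plus 3 SD, and starting fluorescence ratio within library mean plus 5 SD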;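 note: higher score means more depolarization so channel activation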
# TRPC4 act: activators of mouse TRPC4 channel, primary screen, Fluo4 calcium, HEK293 TRPC4beta/mu-opioid cells; Short transient receptor potential channel 4 (Mus musculus), Q9QUQ5; Fluo4 calcium fluorescence; stronger effect = higher value; B-score at 10 µM; 0.49% of 310,000 active; AID 2237, 2010;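 active = B-score above 5 SD of library B-scores, and initial fluorescence ratio not above library mean plus 5 SD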;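 note: positive B-score marks a calcium rise read as TRPC4 activation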
#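 System: HEK293 cells stably co-expressing mouse TRPC4beta and mu-opioid receptor; Schedule: Fluo4 dye loading 45 min at room temperature, 110 s recording; Detection: Fluo4 fluorescence, kinetic; Evaluation: B-scored integrated calcium fluorescence ratio; Controls: buffer (low) and maximal DAMGO (high).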
# TRPC4 inh: inhibitors of mouse TRPC4 channel, primary screen, Fluo4 calcium, HEK293 TRPC4beta/mu-opioid cells. 0.39% of 300,000 active. DAMGO-evoked Fluo4 calcium flux; stronger effect = lower value. B-score at 10 µM;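 active = B-score over 3 SD under the library average, no early fluorescence shift, positive overall ratio signal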
#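 Assay system: TRPC4beta/mu-opioid receptor HEK293 cell line; compound dosing: single concentration per test compound; detection: Fluo4 Ca2+ flux fluorescence; evaluation: per-well B score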
# Kir21 inh: inhibitors of mouse Kir2.1 inward-rectifier potassium channel | 0.85% of 310,000 active | B-score at 10 µM | Inward rectifier potassium channel 2 (Mus musculus), P35561 | HEK293-Kir2.1, FluxOR thallium flux fluorescence; stronger effect = lower value | AID 1672, 2009;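 active = fluorescence ratio B-score at or below minus 3 SD of library scores, with starting-brightness B-score within 2 SD, cut at about -4.2 in these data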;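 note: channel flux triggered by added potassium and thallium sulfate stimulus; B-score of peak minus minimum fluorescence over baseline after thallium stimulus; more negative B-score means stronger Kir2.1 block with less thallium influx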
# Target sequence (P35561 whole entry, looked up): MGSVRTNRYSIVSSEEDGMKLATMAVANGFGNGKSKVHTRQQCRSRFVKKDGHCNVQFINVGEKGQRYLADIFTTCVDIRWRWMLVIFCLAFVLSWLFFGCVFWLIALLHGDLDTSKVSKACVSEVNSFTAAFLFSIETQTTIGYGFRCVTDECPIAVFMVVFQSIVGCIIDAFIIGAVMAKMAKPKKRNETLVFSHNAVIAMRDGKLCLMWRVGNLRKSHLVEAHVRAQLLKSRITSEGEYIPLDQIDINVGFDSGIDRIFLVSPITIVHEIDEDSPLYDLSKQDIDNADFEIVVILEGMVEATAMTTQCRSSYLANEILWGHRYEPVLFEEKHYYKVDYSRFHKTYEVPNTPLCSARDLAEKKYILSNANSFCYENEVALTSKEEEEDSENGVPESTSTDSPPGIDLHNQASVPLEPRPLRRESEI
# TRPC4 potent: positive allosteric modulators of TRPC4, primary screen, cell-based, mouse TRPC4beta, HEK293 mu-opioid, Fluo-4 calcium; DAMGO EC20, Fluo-4 Ca2+ flux; stronger effect = higher value; B-score at 10 µM; 0.42% of 310,000 active;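 active = B-score of calcium response area above 5 SD of library B-scores, with initial fluorescence ratio within 5 SD of library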;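 note: B-score of integrated fluorescence ratio over time as area under calcium response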
# TRPC6 inh: mouse TRPC6 channel inhibitors, primary screen, cell-based, HEK293, membrane potential dye; AID 2553, 2010; ACh-evoked depolarization; stronger effect = lower value; B-score at 10 µM; 1.1% of 310,000 active;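 active = B-score under library mean minus 3 SD, initial fluorescence not abnormally high, positive integrated signal ratio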;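 note: B-score derived from integrated fluorescence ratio over the kinetic read; more negative B-score means stronger inhibition of depolarization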
# Starred values were filed as active, the others as inactive; i = inactive.
SMILES,TRPC6 act,TRPC4 act,TRPC4 inh,Kir21 inh,TRPC4 potent,TRPC6 inh
O=[N+]([O-])c1ccc(N2CCNCC2)cc1Sc1ccccn1,i,i,i,0.28,i,i
CCN(CC)CC(=O)Nc1ccc(Cl)cc1C(=O)c1ccccc1,i,i,-6*,-2.93,i,i
CC(C)(C)NC(=S)/N=C(\N)N[N+](=O)[O-],i,i,i,3.3,i,i
O=c1[nH]c(=O)n(Cc2ccccc2Cl)c(O)c1/C=C1/C=CC=N1,i,i,i,0.77,i,i
Cc1ccc(C(C)C)c(OCC#CCN2CCCC2)c1,i,i,i,-4.21*,i,i
O=C(c1ccc(C(F)(F)F)cc1)C1CCCN(Cc2ccncc2)C1 (stereo not given),i,51*,i,-0.31,i,i
CN[C@@H]1C[C@@H](c2ccc(Cl)c(Cl)c2)c2ccccc21,i,i,i,-11.4*,i,i
COc1ccc(OC)c(NC2=NCCS2)c1,i,i,i,-0.64,i,i
CC(C)n1c(O)c(C2c3cc(Cl)ccc3Oc3[nH]c(=O)n(C(C)C)c(=O)c32)c(=O)[nH]c1=O (stereo not given),i,i,i,-4.32*,i,i
Cc1ccc(CN2CCCC(C(=O)c3cccc(C(F)(F)F)c3)C2)o1 (stereo not given),i,i,i,-1.67,i,i
CCOc1cccc(CNCCc2c(C)[nH]c3ccc(OC(F)(F)F)cc23)c1O,i,i,i,-13.1*,i,i
CN1CCN(c2ccc([N+](=O)[O-])cc2Cl)CC1,i,i,i,-2.15,27*,i
CCOc1cc(CNC(C)C(O)c2ccccc2)cc(Cl)c1OCC (stereo not given),i,i,i,-5.58*,i,i
CCOc1ccc(C(C)=O)cc1Cn1ccsc1=N,i,i,-5*,-0.43,i,i
COc1ccc(-n2c(CNCCc3ccc(C)cc3)nc3ccccc3c2=O)cc1,i,134*,i,-0.57,i,i
CNCC(C)c1ccccc1 (stereo not given),i,i,i,-1.03,i,i
O=C(c1cccc(C(F)(F)F)c1)C1CCCN(Cc2ccccc2O)C1 (stereo not given),i,i,-9*,-1.31,i,i
Cc1[nH]c2ccc(OC(F)(F)F)cc2c1CCNCc1ccc(Cl)cc1,i,i,i,-7.16*,i,i
CCOC(=O)c1c(-n2c(C)cc(C=C3C(=O)NC(=S)NC3=O)c2C)sc2c1CCCC2,i,i,i,-4.85*,i,i
CCOC(=O)C(O)(c1ccc(NC(=S)NC(=O)c2ccc(Cl)cc2Cl)cc1)C(F)(F)F (stereo not given),i,i,i,-0.14,13*,i
CC(NCc1ccccc1Cl)C(O)c1ccccc1 (stereo not given),i,i,i,-5.65*,i,i
CN1CCCN(c2ccc([N+](=O)[O-])nc2)CC1,i,i,i,2.49,i,i
CC(NCc1ccccc1C(F)(F)F)C(O)c1ccccc1 (stereo not given),i,i,i,1.62,i,i
CCOc1cc2c(cc1OCC)-n1cccc1C(c1ccccc1F)NC2 (stereo not given),i,i,i,-0.85,i,i
O=P(Nc1ccccc1Cl)(c1ccccc1)c1nc2c(s1)CCCC2 (stereo not given),i,i,i,-0.39,14*,i
SMILES,TRPC6 act,TRPC4 act,TRPC4 inh,Kir21 inh,TRPC4 potent,TRPC6 inh
COc1nc2ccccc2c(=O)n1-c1ccc(Cl)cc1,i,i,i,-0.14,11*,i
C[C@H]1CCCC(=O)CCC/C=C/c2cc(O)cc(O)c2C(=O)O1,i,i,i,-4.4*,i,i
c1ccc(C2NCCc3[nH]cnc32)cc1 (stereo not given),i,i,i,-0.47,i,i
Cc1ccc(S(=O)(=O)N2CCCC2c2cccnc2)cc1 (stereo not given),i,i,i,-3.85,i,i
Cc1ccc(Cn2ccccc2=N)cc1,i,i,i,1.44,i,i
Clc1cccc(N2CCNCC2)c1,i,i,i,-0.29,i,i
NC(N)=N/N=C/c1cn(-c2ccccc2)nc1-c1cccs1,i,97*,i,-9.28*,i,i
CC(=O)c1c(O)n(-c2cccc(Cl)c2)c(=O)[nH]c1=O (tested in a mixture with another compound),i,i,i,-0.23,i,i
O=C1NC(=O)N(c2cccc(Cl)c2)C(=O)/C1=C\c1ccc(Sc2nc3ccccc3[nH]2)o1,i,i,i,-4.75*,i,i
Cn1cc(C(O)CN2CCCCC2)c2ccccc21 (stereo not given),i,i,i,-0.16,i,i
Clc1cccc(CNCCc2ccc3c(c2)OCO3)c1,i,i,i,0.85,i,i
CCOC(=O)c1cc(C)n(CCc2cnc[nH]2)c1C,i,138*,i,0.8,i,i
Cc1cc(OC(=O)N(C)C)nc(SCc2c(Cl)cccc2Cl)n1,i,i,i,-0.03,11*,i
CCn1cc(CN2CCCC(C(=O)c3cccc(OC)c3)C2)c(C)n1 (stereo not given),i,53*,i,0.03,i,i
O=P(Nc1c(Cl)cccc1Cl)(c1ccccc1)c1nc2c(s1)CCCC2 (stereo not given),i,i,i,0.01,i,i
CC12CCC3C(CC=C4CC(O)CCC43C)C1C/C(=C\c1ccccc1F)C2=O (stereo not given),i,i,i,0.01,i,i
O=C1NC(=O)N(c2ccc3c(c2)OCO3)C(=O)/C1=C/c1ccc(N2CCCCC2)o1,i,i,i,-4.29*,i,i
CC1CN(c2cc([N+](=O)[O-])ccc2Cl)CC(C)N1 (stereo not given),i,i,i,-0.44,i,i
